This is a sample that favours compounds with a hit; in the whole collection about 4.5% have one here.
AHR activator – activates the human aryl hydrocarbon receptor; P35869; 320,000 compounds, 2.5% hits; activation, % at 5 µM; AHR-responsive luciferase reporter cells, luminescence; AID 2796; in the data active means activation above about 47%;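 further: 0% = vehicle wells and 100% = reference agonist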
APP 5'UTR act – APP 5'UTR luciferase reporter activation; SH-SY5Y APP 5'UTR luciferase reporter, luminescence; zero percent = DMSO vehicle wells; activation, % at 2 µM; 190,000 compounds, 1% hits; AID 1276;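 active means activation above a set limit, based on mean plus 3 SD of controls, cut at about 140% in these data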
STAT1 act – activators of IFN-gamma induced STAT1 signaling; 200,000 compounds, 2.6% hits; AID 932; activation (% of control), % at 5.5 µM; NIH 3T3 STAT1-luciferase reporter, luminescence; 100% = IFN-gamma alone, no compound;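 active means activation above the screen-wide mean activation plus 3 SD, cut at about 130% in these data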;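 further: raw ratio to IFN-gamma control signal so 100% means no change and 0% no light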
PERK inh – human PERK inhibition, primary cell-based screen; CHO PERK-DD fusion, SEAP luminescence translation reporter; inhibition, % at 5.6 µM; AID 1416; 220,000 compounds, 0.17% hits;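 active means inhibition above the mean inhibition of all tested compounds plus 3 SD, set separately per screening campaign, cut at about 2.9% in these data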;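 further: PERK kinase domain activated by AP20187 dimerizer at 100 nM; 0% = DMSO with dimerizer and 100% = rapamycin at 8.4 µM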
MDM2 E3 inh – Mdm2 E3 ligase (human) inhibition; signal enhancement, % at 5 µM; Q00987; AID 1230; cell-based MDM2 ubiquitination luciferase reporter, 2 h; 0 = plate control, 100 = twice control, blank-subtracted; 210,000 compounds, 0.11% hits;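 active means signal enhancement of 30% or more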;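 further: luminescence tracks abundance of the self-degrading MDM2-luciferase fusion protein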
Target sequence (Q00987 whole entry, looked up, the tested form may be a part): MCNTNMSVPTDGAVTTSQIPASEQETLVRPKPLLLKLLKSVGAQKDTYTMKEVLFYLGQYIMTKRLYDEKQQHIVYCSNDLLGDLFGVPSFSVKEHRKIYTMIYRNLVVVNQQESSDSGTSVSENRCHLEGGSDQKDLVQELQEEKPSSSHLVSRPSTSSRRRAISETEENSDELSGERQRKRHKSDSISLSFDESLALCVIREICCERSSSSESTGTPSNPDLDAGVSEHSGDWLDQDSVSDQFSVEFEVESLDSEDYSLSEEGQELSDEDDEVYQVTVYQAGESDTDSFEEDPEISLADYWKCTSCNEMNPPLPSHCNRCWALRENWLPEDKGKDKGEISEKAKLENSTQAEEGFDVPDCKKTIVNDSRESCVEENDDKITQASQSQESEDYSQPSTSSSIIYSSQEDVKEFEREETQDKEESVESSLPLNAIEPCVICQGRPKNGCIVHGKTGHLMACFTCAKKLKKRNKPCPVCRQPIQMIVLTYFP
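System: stable MDM2–luciferase fusion reporter cells / Input: 2000 cells seeded into each well / Schedule: 4 h settle plus 2 h compound, 37 °C / Compound: single-point 5 µM / Buffer or medium: cells held in DMEM / Benchmarks: control and blank well means / Evaluation: percent signal gain over controls, blank-subtracted / Measured by: luciferase luminescence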
NF-kB neuron act – raises NF-kB expression in human neuronal cells; NF-kB reporter expression; stronger effect = higher value; fold change at 12.5 µM; 190,000 compounds, 1.6% hits; AID 1239; in the data active means fold change above about 3.3
The depositor's hits bear a star; x = no result shown.

SMILES	AHR activator	APP 5'UTR act	STAT1 act	PERK inh	MDM2 E3 inh	NF-kB neuron act
CSc1nc2ccc3nc(NC(=O)c4ccccc4)sc3c2s1	2.1	17.8	139.2*	1.0	-19.1	1.95
COc1cc(NC(=O)c2cccnc2)c(Cl)cc1NC(=O)c1ccccc1	75.3*	x	x	x	x	x
COc1ccc(Br)cc1C(=O)Nc1ccc(N2CCN(S(C)(=O)=O)CC2)cc1	-6.4	17.3	89.9	-1.7	11.7	1.65
O=C(Cn1cnc2ccccc21)Nc1cccc(S(=O)(=O)N2CCCC2)c1	-3.8	x	x	x	x	x
CC(C)CC(C(=O)OCC(=O)c1c(N)n(C)c(=O)n(C)c1=O)N1C(=O)c2ccccc2C1=O (stereo unspecified)	-0.4	-8.5	109.9	-0.2	-4.8	0.93
COc1ccc(C)cc1NC(=O)Nc1ccc2c(c1)CCC2	77.3*	x	x	x	x	x
C[C@H](CO)N1C[C@H](C)[C@@H](CN(C)S(=O)(=O)c2ccc(F)cc2)Oc2c(NS(=O)(=O)c3ccccc3)cccc2C1=O	-0.1	x	x	x	x	x
Clc1nnc(NN=C2CCCC2)c2ccccc12	51.5*	25.3	107.5	-0.4	-1.2	1.07
CC1=NN(c2ccc([N+](=O)[O-])cc2)C(=O)/C1=C\N(C)C	10.9	-8.2	102.8	0.6	1.5	1.16
O=C(/C=C/c1ccc(Cl)cc1Cl)c1nc2ccccc2[nH]1	5.8	5.9	100.8	0.3	-8.0	1.18
COCCN(C(=O)/C=C/c1ccccc1)c1nnc(-c2cccnc2)s1	1.5	11.3	89.9	-0.1	-13.3	0.74
Cc1[nH]c2ccccc2c1/C=N/NC(=O)c1cccc(Br)c1	67.8*	x	x	x	x	x
CCOC(=O)c1cnc(-c2ccccc2)nc1N1CCOCC1	48.1*	20.1	98.3	0.1	-9.3	1.06
CCOC(=O)c1[nH]c2ccccc2c1NC(=S)Nc1ccccc1C	59.1*	-13.7	91.2	0.3	x	1.69
Cc1ccccc1NCC(=O)N=Nc1c(O)[nH]c2ccc([N+](=O)[O-])cc12	9.3	x	x	-0.4	-11.4	x
O=S(=O)(Cc1cc(-c2ccccc2Cl)no1)c1ccccc1	7.5	67.9	132.0*	0.1	-6.6	0.98
CCn1c(=O)n(CC)c2cc(N3CCCC3)c(NC(=O)c3cc(Br)ccc3OC)cc21	4.4	x	x	x	x	x
CC(=O)/C(N=Nc1ccc2c(c1)OCCO2)=C(\C)O	-0.2	16.1	82.2	0.9	-46.0	2.04
COc1ccc(/C=N/Nc2nc(-c3cccnc3)nc3ccccc23)cc1OC	68.4*	x	x	-1.5	-6.6	x
Cc1ccc(S(=O)(=O)NC(=O)c2cc(C)n(C3CC3)c2C)cc1	2.0	19.6	99.0	1.4	2.0	1.28
O=c1c(S(=O)(=O)c2ccc(Cl)cc2)cn(Cc2ccccc2F)c2ccc(F)cc12	2.9	12.0	95.3	0.3	0.2	0.99
CCc1cc2c(=O)c(-c3nc(C)cs3)coc2cc1O	60.2*	x	x	-0.5	-9.6	x
O=C(/C=C/c1ccc(Br)cc1)NCCCn1ccnc1	38.0	x	x	x	x	x
CCN(CC)S(=O)(=O)c1ccc(N(C)C)c(NC(=O)CSCc2c(C)noc2C)c1	-1.4	x	x	x	x	x
CCc1c(C(=O)Nc2nnc(C3CC3)s2)csc1C	67.3*	23.8	115.0	0.4	-18.9	1.35
SMILES	AHR activator	APP 5'UTR act	STAT1 act	PERK inh	MDM2 E3 inh	NF-kB neuron act
COc1cc(/C=N/NC(=O)c2nnn(-c3nonc3N)c2C(C)C)ccc1OCc1ccc(F)cc1	0.6	x	x	x	x	x
CCOC(=O)c1[nH]cc(-c2ccccc2)c1N1CCOCC1	48.6*	-1.4	93.5	-0.4	12.3	1.08
NC(=S)N/N=C\c1c2ccccc2cc2ccccc12	7.2	5.7	103.9	0.0	-5.0	0.83
Cc1ccc(/C(CSc2nccn2-c2ncc(C(F)(F)F)cc2Cl)=N\O)cc1	31.3	0.8	80.6	-1.2	-9.2	0.84
Cc1cc(C)nc(NC(=S)Nc2cccc(F)c2)c1	48.5*	x	x	-0.7	-15.8	x
O=C(N/N=C/c1ccc(-c2ccccc2[N+](=O)[O-])o1)[C@H]1C[C@@H]1c1ccccc1	68.9*	-8.8	98.6	-0.1	-5.6	0.53
COc1ccccc1S(=O)(=O)Cc1ccc(C(=O)NCCN2CCCCCC2)o1	47.0*	0.9	101.6	0.5	-17.9	0.94
CN(C)c1ccc(Nc2nc(N)c3ccccc3n2)cc1	-5.1	x	x	x	x	x
Cc1cccc(NC(=O)CSc2nnc(C3CC3)n2CC2CCCO2)c1C (stereo unspecified)	-1.1	x	x	x	x	x
O=C1Nc2ccccc2N(O)N1c1ccc(Cl)c(Cl)c1	-0.4	-9.3	101.1	1.3	-15.3	1.03
COc1ccccc1C(=O)COC(=O)c1ccc(Cl)nc1	3.0	x	x	x	x	x
COc1ccc(CCN(C)C(=O)c2cc(-c3ccc(C)cc3)nc3ccccc23)cc1OC	7.4	x	x	x	x	x
CSc1nc2ccc(NC(=O)c3ccco3)cc2s1	22.9	98.1	139.5*	0.1	-19.8	4.03*
O=C(Nc1nsc(-c2ccccc2)n1)c1cccs1	35.0	149.2*	147.9*	0.1	-54.5	4.16*
O=C(Nc1nnc(C2CCCCC2)s1)c1ccco1	1.6	-2.0	129.6*	-0.7	-9.5	2.18
CC(=O)c1cc(N2CCC(C(=O)O)CC2)ccc1[N+](=O)[O-]	7.4	6.2	103.6	0.0	-3.6	1.06
O=C(c1cnn2c(C(F)(F)F)cc(-c3ccccc3)nc12)N1CCCCC1c1cccnc1 (stereo unspecified)	50.0*	-5.4	98.8	-0.4	0.0	1.08
CCOc1ccc(OCc2cccc(C(=O)N/N=C/c3cccnc3)c2)cc1	-15.3	19.9	44.6	-0.5	9.9	1.85
CC(=O)Nc1nn(C)c2nc3cc(C)ccc3cc12	71.2*	-6.4	106.9	-0.1	-10.3	1.29
Cc1nnc(SCC(=O)Nc2ccc([N+](=O)[O-])cc2)n1C	-0.3	x	x	x	x	x
Cc1ccc(C)c(NC(=O)CCN2C(=O)[C@@H]3Cc4ccccc4CN3C2=O)c1	-4.0	x	x	x	x	x
CCOC(=O)c1[nH]c2ccc(OC)cc2c1C	12.0	31.1	142.3*	-0.9	-18.8	1.91
O=C(COC(=O)Cc1ccccc1[N+](=O)[O-])NCc1ccccc1Cl	2.6	1.5	106.2	1.1	2.8	1.14
CCCN(CCC)Cc1c(C(=O)N/N=C/c2cccs2)nnn1-c1nonc1N	0.3	x	x	x	x	x
CCCCC(=O)Nc1ccc(NC(=O)c2ccc(C)c([N+](=O)[O-])c2)cc1OC	71.9*	-0.9	98.0	-0.3	-1.9	1.51
CCOc1ccc(NC(=O)c2[nH]c(C)c(C(C)=O)c2C)cc1	21.1	x	x	x	x	x
CCOc1[nH]n(-c2ccc(Cl)cc2)c(=O)c1C=NCc1cccnc1	55.9*	32.0	100.3	-0.8	-2.5	0.9
O=C(Nc1ccc(Cl)c([N+](=O)[O-])c1)c1cnccn1	70.4*	12.6	100.2	0.6	-7.5	0.92
CC(=O)c1ccc(-c2csc(N3CCC(C(N)=O)CC3)n2)cc1	4.4	x	x	x	x	x
O=c1[nH]c2cc3c(cc2cc1CN(Cc1nnnn1CC1CCCO1)C1CCCC1)OCO3 (stereo unspecified)	30.0	-0.3	98.4	1.3	30.2*	0.92

Assay outcomes as filed in PubChem.
